# Measured values as given in PMC3099476 (Toxicology and applied pharmacology, 2011).
# Assays:
# [1] = system: B6C3F1 male mice; experiment: Liver histology necrosis score; format: in vivo, mouse; settings: score 0 absent to 4 severe
# In short: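 Six-week male B6C3F1 mice, fasted overnight, dosed at 0800 with the analgesic hepatotoxicant IP, then immediately the test compound (MPT inhibitor, 50 or 10 mg/kg IP) or vehicle. Hepatotoxicant was 200 mg/kg IP in the 10 mg/kg arm. Saline controls included; 3–6 mice per group. Killed at 4 h. Liver H&E sections scored blind by three reviewers, 0 (absent) to 4 (severe); mean ± SE.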
# [2] = system: APAP protein adducts in liver; experiment: Hepatic APAP protein adducts; format: in vivo, mouse
# [3] = system: B6C3F1 male mice; experiment: Serum ALT in APAP toxicity; format: in vivo, mouse
# [4] = system: HIF-1α; settings: B6C3F1 male mice with APAP toxicity; 1 h; ref James et al., 2006; cited from earlier work
# [5] = APAP 200 mg/kg IP followed by pimonidazole 60 mg/kg IP vs APAP/vehicle, 1 h
"Hepatic APAP protein adducts vs saline ([2]; APAP followed by CYC 50 mg/kg IP or vehicle, 1, 2, and 4 h)","Hepatic protein adducts vs saline ([2]; APAP/veh or APAP/CYC 10 mg/kg, 1 h)","APAP protein adducts ([2]; APAP/veh or APAP/CYC 10 mg/kg, 4 h (data not shown))","Hepatic APAP protein adduct levels ([2]; separate experiment, APAP/veh or APAP/CYC 10 mg/kg, 1 h)","Hepatic APAP protein adducts [2, 5]","Effect of pimonidazole on APAP metabolism ([2]; pimonidazole 60 mg/kg IP after APAP 200 mg/kg IP, 1 h)",SMILES,"Necrosis Scores at 4 hours, Mean ([1]; Table 1A, CYC 50 mg/kg experiment)","Necrosis Scores at 4 hours, Mean ([1]; Table 1B, CYC 10 mg/kg experiment)","ALT vs saline ([3]; APAP 200 mg/kg IP followed by CYC 10 mg/kg IP or vehicle, 4 h)","Serum ALT, time course ([3]; APAP 200 mg/kg IP, at 2, 4, 8, 24 and 48 h, vs saline)","Serum ALT levels ([3]; APAP 15, 30, 100, or 200 mg/kg IP, sacrificed at 1 h, vs saline)","Serum ALT vs saline ([3]; APAP followed by CYC 50 mg/kg IP or vehicle, 4 h)",HIF-1α induction [4],"Serum ALT [3, 5]"
increased,increased above saline,comparable,elevated,,,"CC(=O)Nc1ccc(O)cc1 [APAP, N-acetyl-p-aminophenol]",3,2,significantly increased,significantly increased above saline,No significant changes,significantly increased,induction of HIF-1α,
,,,,comparable,no inhibitory affect on APAP metabolism,O=[N+]([O-])c1nccn1CC(O)CN1CCCCC1 (centres unmarked) [pimonidazole],,,,,,,,comparable
